Values after ≈ are worked out from the molar mass of the structure shown.
Assays:
[1] = Aqueous solubility at pH 7.4 by direct UV method; type: physicochemical; conditions: aqueous medium
In short: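 Solubility measured in pH 7.4 buffer with direct UV read-out.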

[2] = target: Potassium voltage-gated channel subfamily A member 5 (Homo sapiens, UniProt P22460); assay: Inhibition of human Kv1.5 expressed in CHO cells by patch-clamp technique; type: cell-based
In short: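 Human Kv1.5 stably expressed in CHO cells. IC50 was determined by automated patch clamp on the IonWorks platform.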

[3] = Metabolic stability in human liver microsomes assessed as half life; type: ADME, Microsome
In short: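 Test compound at 1 μM incubated with 1 mg/mL male beagle dog or male human liver microsomal protein. Half-life was determined from compound loss.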

CYP3A4 = CYP3A4 (Homo sapiens, UniProt P08684); assay: Inhibition of CYP3A4 at 3 uM by fluorescent method; type: ADME
In short: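 CYP3A4 inhibition measured by a fluorescent method.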

[4] = target: Voltage-gated inwardly rectifying potassium channel KCNH2 (Homo sapiens, UniProt Q12809); assay: Inhibition of human ERG by patch-clamp technique
Chain of Voltage-gated inwardly rectifying potassium channel KCNH2 (Q12809 whole entry): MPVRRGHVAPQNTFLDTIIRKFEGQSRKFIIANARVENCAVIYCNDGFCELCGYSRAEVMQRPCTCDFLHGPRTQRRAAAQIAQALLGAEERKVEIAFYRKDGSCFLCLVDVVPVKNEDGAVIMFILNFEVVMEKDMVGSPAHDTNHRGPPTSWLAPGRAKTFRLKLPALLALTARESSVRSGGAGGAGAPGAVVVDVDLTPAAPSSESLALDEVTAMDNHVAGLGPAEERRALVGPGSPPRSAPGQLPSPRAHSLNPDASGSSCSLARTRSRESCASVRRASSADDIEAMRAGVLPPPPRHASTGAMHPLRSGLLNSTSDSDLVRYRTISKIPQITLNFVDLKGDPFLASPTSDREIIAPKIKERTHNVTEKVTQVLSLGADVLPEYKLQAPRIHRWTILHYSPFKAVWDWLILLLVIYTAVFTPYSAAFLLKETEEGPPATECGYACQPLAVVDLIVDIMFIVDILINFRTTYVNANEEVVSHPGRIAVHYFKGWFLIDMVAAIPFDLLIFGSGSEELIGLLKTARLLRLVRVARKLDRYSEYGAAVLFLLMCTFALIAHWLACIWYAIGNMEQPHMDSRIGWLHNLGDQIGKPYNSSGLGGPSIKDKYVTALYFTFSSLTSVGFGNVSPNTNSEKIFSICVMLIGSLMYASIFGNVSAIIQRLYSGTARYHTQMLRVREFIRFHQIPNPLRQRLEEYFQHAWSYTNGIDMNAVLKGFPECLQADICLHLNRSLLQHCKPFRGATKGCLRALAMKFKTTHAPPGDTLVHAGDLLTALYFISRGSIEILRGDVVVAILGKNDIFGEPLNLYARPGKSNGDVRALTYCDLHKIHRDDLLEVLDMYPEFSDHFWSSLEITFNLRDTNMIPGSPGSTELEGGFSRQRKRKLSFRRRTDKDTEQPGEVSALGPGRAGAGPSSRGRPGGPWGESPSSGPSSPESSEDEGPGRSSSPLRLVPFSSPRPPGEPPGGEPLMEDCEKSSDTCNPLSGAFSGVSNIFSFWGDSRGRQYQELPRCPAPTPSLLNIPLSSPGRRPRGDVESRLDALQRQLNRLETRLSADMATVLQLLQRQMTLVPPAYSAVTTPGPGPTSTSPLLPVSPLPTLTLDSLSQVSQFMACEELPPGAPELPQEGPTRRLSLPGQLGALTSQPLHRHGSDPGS

Chain of Potassium voltage-gated channel subfamily A member 5 (P22460 whole entry): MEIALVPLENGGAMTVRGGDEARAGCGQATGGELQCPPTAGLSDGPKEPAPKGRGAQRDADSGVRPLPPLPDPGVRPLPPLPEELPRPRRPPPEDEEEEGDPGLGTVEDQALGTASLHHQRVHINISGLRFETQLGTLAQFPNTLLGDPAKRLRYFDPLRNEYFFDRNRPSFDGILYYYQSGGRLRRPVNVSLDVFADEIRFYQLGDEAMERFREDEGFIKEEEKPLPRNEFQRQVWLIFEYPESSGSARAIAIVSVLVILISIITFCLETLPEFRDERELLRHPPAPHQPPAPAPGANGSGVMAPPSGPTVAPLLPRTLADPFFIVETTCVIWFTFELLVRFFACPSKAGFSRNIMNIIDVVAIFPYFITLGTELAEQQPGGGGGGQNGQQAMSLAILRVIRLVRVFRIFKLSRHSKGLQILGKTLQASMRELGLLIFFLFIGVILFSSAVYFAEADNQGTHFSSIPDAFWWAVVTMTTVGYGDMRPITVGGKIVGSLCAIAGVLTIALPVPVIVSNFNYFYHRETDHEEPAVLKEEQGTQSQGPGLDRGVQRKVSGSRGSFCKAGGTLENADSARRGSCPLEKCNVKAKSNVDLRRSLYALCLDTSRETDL
Chain of CYP3A4 (P08684 whole entry): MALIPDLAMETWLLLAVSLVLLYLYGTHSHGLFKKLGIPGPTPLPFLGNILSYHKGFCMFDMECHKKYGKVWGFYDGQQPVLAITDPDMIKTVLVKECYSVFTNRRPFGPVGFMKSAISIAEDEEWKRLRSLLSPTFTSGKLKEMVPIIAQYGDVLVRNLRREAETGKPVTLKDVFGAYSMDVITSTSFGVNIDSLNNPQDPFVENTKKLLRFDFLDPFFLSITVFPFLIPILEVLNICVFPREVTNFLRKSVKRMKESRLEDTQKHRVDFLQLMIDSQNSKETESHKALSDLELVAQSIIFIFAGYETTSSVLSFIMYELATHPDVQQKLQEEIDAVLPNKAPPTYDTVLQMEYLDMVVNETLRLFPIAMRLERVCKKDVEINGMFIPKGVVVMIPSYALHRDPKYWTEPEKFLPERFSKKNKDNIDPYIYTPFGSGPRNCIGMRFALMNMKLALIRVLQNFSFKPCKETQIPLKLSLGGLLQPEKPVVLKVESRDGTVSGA

| SMILES | solubility [1] [µg/mL] | IC50 [2] [µM] | half-life [3] [min] | inhibition at 3 µM (CYP3A4) [%] | IC50 [4] [µM] |
| --- | --- | --- | --- | --- | --- |
| COc1ccc(CCN2C(=O)N(NS(C)(=O)=O)CC2c2ccc(C(F)(F)F)cc2)cc1 (stereo not drawn) | 13 (≈ 28.4 µM) | 0.25 | 30 | 67 | 9.1 |
| COc1ccc(CCN2C(=O)N(NS(C)(=O)=O)CC2c2ccc(OC(C)C)cc2)cc1 (stereo not drawn) | 26 (≈ 58.1 µM) | 0.24 | 30 | 53 | 17 |
| COCCOc1ccc(C2CN(NS(C)(=O)=O)C(=O)N2CCc2ccc(OC)cc2)cc1 (stereo not drawn) | 100 (≈ 216 µM) | 7.45 | 30 | 50 | – |
| COc1ccc(CCN2C(=O)N(NS(C)(=O)=O)CC2c2ccc(C)cc2)cc1 (stereo not drawn) | 42 (≈ 104 µM) | 0.24 | 18 | 58 | 11.2 |
| COc1ccc([C@H]2CN(NS(C)(=O)=O)C(=O)N2CCc2ccc(OC(F)(F)F)cc2)cc1 | 4 (≈ 8.45 µM) | 0.52 | 15 | 53 | 5.6 |
| COc1ccc(CCN2C(=O)N(NS(C)(=O)=O)CC2c2ccc(C3CC3)cc2)cc1 (stereo not drawn) | 1 (≈ 2.33 µM) | 0.16 | 30 | 78 | 8.4 |
| COc1ccc(CCCN2C(=O)N(NS(C)(=O)=O)C[C@@H]2c2ccc(OC)cc2)cc1 | 18 (≈ 41.5 µM) | 0.1 | 29 | 84 | 14.1 |
| COc1ccc(CCN2C(=O)N(NS(C)(=O)=O)CC2c2ccc(Cl)cc2)cc1 (stereo not drawn) | 4 (≈ 9.44 µM) | 0.2 | 30 | 27 | – |
| COc1ccc(CCN2C(=O)N(NS(C)(=O)=O)CC2c2ccc(C)c(C)c2)cc1 (stereo not drawn) | 17 (≈ 40.7 µM) | 0.61 | 13 | 77 | 15.8 |
